Measured values: ChEMBL document CHEMBL1124401, “1-(2,3-Dideoxy-beta-D-glycero-pent-2-enofuranosyl)thymine. A highly potent and selective anti-HIV agent” (J Med Chem, 1989)

Tests used:
[1] = test system: Human immunodeficiency virus; experiment: The inhibition of compound was determined by reverse transcriptase assay using RNA as template; assay type: functional
How it was run: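 HIV reverse transcriptase assay with poly(rA):oligo(dT) as RNA template/primer. Various triphosphate concentrations were tested, and Ki was derived from Dixon plots.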

[2] = test system: Human immunodeficiency virus; experiment: The inhibition of compound was determined by reverse transcriptase assay using DNA as template; assay type: functional
How it was run: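 HIV reverse transcriptase assay (DNA-dependent DNA polymerase activity) with poly(dA):oligo(dT) as DNA template/primer. Various triphosphate concentrations were tested, and Ki was derived from Dixon plots.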

[3] = The 50% inhibitory concentration expresses cellular toxicity measured against normal human erythrocyte progenitor cells (BFU-E); conditions: read-out: ID50 (the source's name)
[4] = The 90% inhibitory concentration expresses cellular toxicity measured against normal human granulocyte-monocyte cells
[5] = The 50% inhibitory concentration expresses cellular toxicity measured against normal human granulocyte-monocyte cells
[6] = test system: CCRF-CEM; experiment: In vitro antiviral test was performed on HIV(LAV strain) infected CEM cells; assay type: functional; conditions: Homo sapiens, read-out: ID50 (the source's name)
How it was run: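 CEM-F cells infected with about 30 TCID50 of HIV (LAV strain), held 45 min at 37 °C, then given compound at various concentrations in culture medium and incubated 8 days. Virus expression read as p24 gag antigen in culture supernatant by sandwich/enzyme-capture ELISA. ID50 (μM) taken as the dose inhibiting 50% of virus expression.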

[7] = test system: CCRF-CEM; experiment: Cellular toxicity was measured in CEM cells after 8 days by using a [3H]- thymidine uptake assay; assay type: cell-based; conditions: human, 192 h, read-out: TCID50
How it was run: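 Uninfected CEM cells treated with various compound concentrations for 8 days; cytotoxicity read by [3H]thymidine uptake and expressed as 50% tissue culture inhibitory dose (TCID50).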

[8] = Cellular toxicity was measured in normal human granulocyte-monocyte progenitor cells (CFU-GM); conditions: read-out: ID50 (the source's name)
[9] = test system: CCRF-CEM; experiment: Cellular toxicity measured in CEM cells

Cc1cn([C@H]2C[C@H](N=[N+]=[N-])[C@@H](COP(=O)(O)OP(=O)(O)OP(=O)(O)O)O2)c(=O)[nH]c1=O [ZIDOVUDINE TRIPHOSPHATE] gave a Ki [1] of 0.007 µM and a Ki [2] of 84 µM.
In the case of Cc1cn([C@H]2C=C[C@@H](CO)O2)c(=O)[nH]c1=O [STAVUDINE], the CC50 [3] is reported as 10 µM, the ID90 [4] is reported as > 100 µM and the ID50 [5] is reported as 100 µM. For the same compound, the IC50 [6] was 0.15 µM and the CC50 [7] was 90 µM.
Cc1cn([C@H]2C[C@H](N=[N+]=[N-])[C@@H](CO)O2)c(=O)[nH]c1=O [ZIDOVUDINE] gave a CC50 [8] of 1 µM, a CC50 [3] of 6.7 µM and an ID90 [4] of 20 µM. The IC50 [6] was 0.1 µM and the CC50 [9] was 29 µM.
Cc1cn([C@H]2C=C[C@@H](COP(=O)(O)OP(=O)(O)OP(=O)(O)O)O2)c(=O)[nH]c1=O [STAVUDINE TRIPHOSPHATE] showed a Ki [1] of 0.032 µM and a Ki [2] of 70 µM.
Cc1cn([C@H]2CC[C@@H](COP(=O)(O)OP(=O)(O)OP(=O)(O)O)O2)c(=O)[nH]c1=O gave a Ki [1] of 0.05 µM and a Ki [2] of 84 µM.
